Laboratory results reported in ChEMBL document CHEMBL1806473, “Structure-based optimization of click-based histone deacetylase inhibitors” (Eur J Med Chem, 2011).

Tests used:
CCRF-CEM [1] = assay: Antiproliferative activity against human CCRF-CEM cells by SRB assay; type: functional
Procedure, shortened: (§1)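 Tested in the NCI in vitro human tumor cell line screen, run by the National Cancer Institute. Each compound was given at five concentrations (100, 10, 1.0, 0.1 and 0.01 μM). GI50 is the drug concentration that reduces growth of treated cells to half that of control cells during drug incubation, judged from the SRB signal.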

K562 [2] = assay: Antiproliferative activity against human K562 cells by SRB assay; type: functional; procedure, shortened: as §1
SR = assay: Antiproliferative activity against human SR cells by SRB assay; type: functional
Procedure, shortened: (§2)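 Cell growth was tested in the NIH in vitro disease-oriented human tumor cell line screen, which NCI ran for these compounds. Compounds were tested at five concentrations (100, 10, 1.0, 0.1 and 0.01 μM), and growth was read by SRB signal. GI50 is the drug concentration that reduces growth of treated cells to half that of control cells during drug incubation.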

EKVX = assay: Antiproliferative activity against human EKVX cells by SRB assay; type: functional; procedure, shortened: as §1
HOP-92 [3] = assay: Antiproliferative activity against human HOP92 cells by SRB assay; type: functional; procedure, shortened: as §1
NCI-H226 [4] = assay: Antiproliferative activity against human NCI-H226 cells by SRB assay; type: functional; procedure, shortened: as §1
NCI-H23 [5] = assay: Antiproliferative activity against human NCI-H23 cells by SRB assay; type: functional; procedure, shortened: as §1
NCI-H460 [6] = assay: Antiproliferative activity against human NCI-H460 cells by SRB assay; type: functional; procedure, shortened: as §1
COLO 205 = assay: Antiproliferative activity against human COLO205 cells by SRB assay; type: functional; procedure, shortened: as §1
HCT-116 = assay: Antiproliferative activity against human HCT116 cells by SRB assay; type: functional; procedure, shortened: as §1
HCT-15 = assay: Antiproliferative activity against human HCT15 cells by SRB assay; type: functional; procedure, shortened: as §1
HT-29 = assay: Antiproliferative activity against human HT-29 cells by SRB assay; type: functional; procedure, shortened: as §1
SW-620 [7] = assay: Antiproliferative activity against human SW620 cells by SRB assay; type: functional; procedure, shortened: as §2
SF-295 = assay: Antiproliferative activity against human SF295 cells by SRB assay; type: functional; procedure, shortened: as §1
SNB-19 = assay: Antiproliferative activity against human SNB19 cells by SRB assay; type: functional; procedure, shortened: as §1
U-251 = assay: Antiproliferative activity against human U251 cells by SRB assay; type: functional; procedure, shortened: as §2
LOX IMVI [8] = assay: Antiproliferative activity against human LOXIMVI cells by SRB assay; type: functional; procedure, shortened: as §1
M14 [9] = assay: Antiproliferative activity against human M14 cells by SRB assay; type: functional; procedure, shortened: as §1
SK-MEL-28 [10] = assay: Antiproliferative activity against human SK-MEL-28 cells by SRB assay; type: functional; procedure, shortened: as §1
UACC-257 = assay: Antiproliferative activity against human UACC257 cells by SRB assay; type: functional; procedure, shortened: as §2
IGROV-1 [11] = assay: Antiproliferative activity against human IGROV1 cells by SRB assay; type: functional; procedure, shortened: as §1
OVCAR-3 = assay: Antiproliferative activity against human OVCAR3 cells by SRB assay; type: functional; procedure, shortened: as §1
OVCAR-4 [12] = assay: Antiproliferative activity against human OVCAR4 cells by SRB assay; type: functional; procedure, shortened: as §1
OVCAR-8 [13] = assay: Antiproliferative activity against human OVCAR8 cells by SRB assay; type: functional; procedure, shortened: as §1
RXF 393 = assay: Antiproliferative activity against human RXF393 cells by SRB assay; type: functional; procedure, shortened: as §1
TK-10 = assay: Antiproliferative activity against human TK10 cells by SRB assay; type: functional; procedure, shortened: as §2
UO-31 = assay: Antiproliferative activity against human UO31 cells by SRB assay; type: functional; procedure, shortened: as §2
DU-145 = assay: Antiproliferative activity against human DU145 cells by SRB assay; type: functional; procedure, shortened: as §1
MCF7 [14] = assay: Antiproliferative activity against human MCF7 cells by SRB assay; type: functional; procedure, shortened: as §1
MDA-MB-231 = assay: Antiproliferative activity against human MDA-MB-231 cells by SRB assay; type: functional; procedure, shortened: as §1
[15] = Antiproliferative activity against human Hs 578T cells by SRB assay; type: functional; procedure, shortened: as §1
T47D [16] = assay: Antiproliferative activity against human T47D cells by SRB assay; type: functional; procedure, shortened: as §2
CCRF-CEM [17] = assay: Cytotoxicity against human CCRF-CEM cells; type: cell-based
HL-60(TB) = assay: Cytotoxicity against human HL-60(TB) cells; type: cell-based
K562 [18] = assay: Cytotoxicity against human K562 cells; type: cell-based
MOLT-4 = assay: Cytotoxicity against human MOLT4 cells; type: cell-based
HOP-92 [19] = assay: Cytotoxicity against human HOP92 cells; type: cell-based
NCI-H226 [20] = assay: Cytotoxicity against human NCI-H226 cells; type: cell-based
NCI-H23 [21] = assay: Cytotoxicity against human NCI-H23 cells; type: cell-based
NCI-H322M = assay: Cytotoxicity against human NCI-H322M cells; type: cell-based
NCI-H460 [22] = assay: Cytotoxicity against human NCI-H460 cells; type: cell-based
KM12 = assay: Cytotoxicity against human KM12 cells; type: cell-based
SW-620 [23] = assay: Cytotoxicity against human SW620 cells; type: cell-based
Procedure, shortened: (§3)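 Screened by NCI in its in vitro disease-oriented human tumour cell line panel. Compounds tested at five concentrations (100, 10, 1.0, 0.1 and 0.01 μM). Growth read by sulforhodamine B (SRB) signal. GI50 is the concentration reducing growth of treated cells to half that of control cells during the drug incubation.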

LOX IMVI [24] = assay: Cytotoxicity against human LOXIMVI cells; type: cell-based
M14 [25] = assay: Cytotoxicity against human M14 cells; type: cell-based
MDA-MB-435 = assay: Cytotoxicity against human MDA-MB-435 cells; type: cell-based
SK-MEL-28 [26] = assay: Cytotoxicity against human SK-MEL-28 cells; type: cell-based
SK-MEL-5 = assay: Cytotoxicity against human SK-MEL-5 cells; type: cell-based
UACC-62 = assay: Cytotoxicity against human UACC62 cells; type: cell-based; procedure, shortened: as §3
IGROV-1 [27] = assay: Cytotoxicity against human IGROV1 cells; type: cell-based
OVCAR-4 [28] = assay: Cytotoxicity against human OVCAR4 cells; type: cell-based
OVCAR-8 [29] = assay: Cytotoxicity against human OVCAR8 cells; type: cell-based
SK-OV-3 = assay: Cytotoxicity against human SKOV3 cells; type: cell-based
786-0 = assay: Cytotoxicity against human 786-0 cells; type: cell-based
A498 = assay: Cytotoxicity against human A498 cells; type: cell-based
ACHN = assay: Cytotoxicity against human ACHN cells; type: cell-based
CAKI-1 = assay: Cytotoxicity against human Caki1 cells; type: cell-based
SN12C = assay: Cytotoxicity against human SN12C cells; type: cell-based; procedure, shortened: as §3
PC-3 = assay: Cytotoxicity against human PC3 cells; type: cell-based
MCF7 [30] = assay: Cytotoxicity against human MCF7 cells; type: cell-based
[31] = Cytotoxicity against human Hs 578T cells; type: cell-based
BT-549 = assay: Cytotoxicity against human BT549 cells; type: cell-based
T47D [32] = assay: Cytotoxicity against human T47D cells; type: cell-based; procedure, shortened: as §3

O=C(/C=C/c1ccc(CN(CCO)CCc2c[nH]c3ccccc23)cc1)NO [DACINOSTAT]
GI50 (CCRF-CEM [1]): 0.251 µM | GI50 (K562 [2]): 0.55 µM | GI50 (SR): 2.99 µM | GI50 (EKVX): 1.75 µM | GI50 (HOP-92 [3]): 0.199 µM | GI50 (NCI-H226 [4]): 1.41 µM | GI50 (NCI-H23 [5]): 1.5 µM | GI50 (NCI-H460 [6]): 0.7 µM | GI50 (COLO 205): 1.08 µM | GI50 (HCT-116): 0.347 µM | GI50 (HCT-15): 2.07 µM | GI50 (HT-29): 0.566 µM | GI50 (SW-620 [7]): 0.478 µM | GI50 (SF-295): 0.743 µM | GI50 (SNB-19): 1.53 µM | GI50 (U-251): 0.773 µM | GI50 (LOX IMVI [8]): 1.08 µM | GI50 (M14 [9]): 0.849 µM | GI50 (SK-MEL-28 [10]): 0.993 µM | GI50 (UACC-257): 0.393 µM | GI50 (IGROV-1 [11]): 0.187 µM | GI50 (OVCAR-3): 1.11 µM | GI50 (OVCAR-4 [12]): 3.21 µM | GI50 (OVCAR-8 [13]): 0.45 µM | GI50 (RXF 393): < 0.01 µM | GI50 (TK-10): 0.495 µM | GI50 (UO-31): 1.12 µM | GI50 (DU-145): 0.58 µM | GI50 (MCF7 [14]): 0.73 µM | GI50 (MDA-MB-231): 1.96 µM | GI50 [15]: 0.619 µM | GI50 (T47D [16]): 0.444 µM | LC50 (CCRF-CEM [17]): > 100 µM | LC50 (HL-60(TB)): > 100 µM | LC50 (K562 [18]): > 100 µM | LC50 (MOLT-4): 86.9 µM | LC50 (HOP-92 [19]): 68.2 µM | LC50 (NCI-H226 [20]): 20 µM | LC50 (NCI-H23 [21]): > 100 µM | LC50 (NCI-H322M): > 100 µM | LC50 (NCI-H460 [22]): > 100 µM | LC50 (KM12): 29.9 µM | LC50 (SW-620 [23]): 81.3 µM | LC50 (LOX IMVI [24]): 6.04 µM | LC50 (M14 [25]): 93.8 µM | LC50 (MDA-MB-435): 28.8 µM | LC50 (SK-MEL-28 [26]): 31.9 µM | LC50 (SK-MEL-5): 4.02 µM | LC50 (UACC-62): 6.39 µM | LC50 (IGROV-1 [27]): 48.9 µM | LC50 (OVCAR-4 [28]): > 100 µM | LC50 (OVCAR-8 [29]): 92.5 µM | LC50 (SK-OV-3): 28.5 µM | LC50 (786-0): 52.4 µM | LC50 (A498): 5.88 µM | LC50 (ACHN): 94.3 µM | LC50 (CAKI-1): 5.79 µM | LC50 (SN12C): > 100 µM | LC50 (PC-3): 73.5 µM | LC50 (MCF7 [30]): > 100 µM | LC50 [31]: > 100 µM | LC50 (BT-549): 85.6 µM | LC50 (T47D [32]): > 100 µM
